Measured values gathered from unrelated publications.
Protocols differ between the studies behind these lines.
Target: Prostaglandin G/H synthase 2 (PTGS2, Homo sapiens, UniProt P35354)
Observed: enzyme activity
Action: inhibitor
One construct used (P35354 18-604): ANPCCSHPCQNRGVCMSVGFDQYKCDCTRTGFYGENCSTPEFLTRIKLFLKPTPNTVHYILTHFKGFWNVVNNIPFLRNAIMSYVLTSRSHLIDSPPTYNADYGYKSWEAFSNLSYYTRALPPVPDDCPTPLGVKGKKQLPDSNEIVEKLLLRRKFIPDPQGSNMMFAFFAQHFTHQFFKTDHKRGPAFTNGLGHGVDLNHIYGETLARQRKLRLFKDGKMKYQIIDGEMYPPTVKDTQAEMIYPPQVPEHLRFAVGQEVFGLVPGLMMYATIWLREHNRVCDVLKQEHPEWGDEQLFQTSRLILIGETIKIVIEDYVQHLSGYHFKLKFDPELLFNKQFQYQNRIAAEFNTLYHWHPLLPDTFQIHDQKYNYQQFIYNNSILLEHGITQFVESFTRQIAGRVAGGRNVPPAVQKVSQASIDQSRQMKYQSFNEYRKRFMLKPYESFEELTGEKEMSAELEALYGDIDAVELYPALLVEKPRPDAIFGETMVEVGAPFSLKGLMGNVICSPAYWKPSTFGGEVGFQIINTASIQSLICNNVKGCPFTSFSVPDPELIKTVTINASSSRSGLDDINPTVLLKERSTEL

Structure (SMILES) | IC50 [µM]
NS(=O)(=O)c1ccc(-n2nc(C(=O)NN=Cc3cccnc3)cc2-c2ccccc2)cc1 | 3.93
Cc1ccc(S(=O)(=O)NNC(=O)COC(=O)c2ccccc2Nc2cccc(C(F)(F)F)c2)cc1 | 9
COc1cc(NC(=O)c2cnn(-c3ccc([N+](=O)[O-])cc3)c2C(F)(F)F)cc(OC)c1 | 5.78
Cc1ccc(S(=O)(=O)NNc2ccc([N+](=O)[O-])cc2[N+](=O)[O-])cc1 | 4.74
CC(=NNC(=O)c1cc(-c2ccccc2)n(-c2ccc(S(N)(=O)=O)cc2)n1)c1ccc(C)cc1 | 1.34
O=C(Nc1ccc(-c2ccccc2)cc1)c1cnn(-c2ccc([N+](=O)[O-])cc2)c1C(F)(F)F | 6
O=C(COC(=O)c1ccccc1Nc1cccc(C(F)(F)F)c1)Nc1ccc(F)cc1 | 58
Cc1ccc(S(=O)(=O)[N](Nc2ccc([N+](=O)[O-])cc2[N+](=O)[O-])[Sn]([Cl])[Cl])cc1 | 2.74
